From ChEMBL document CHEMBL3526062, “Role of human UDP-glucuronosyltransferases in the biotransformation of the triazoloacridinone and imidazoacridinone antitumor agents C-1305 and C-1311: highly selective substrates for UGT1A10” (Drug Metab Dispos, 2012)

Assays:
[1] = molecular target: T1, UDP-glucuronosyltransferase 1A9 (Homo sapiens, UniProt O60656); test: Activity of human recombinant UGT1A9 expressed in baculovirus-infected Sf9 cells assessed as enzyme-mediated glucuronidation per mg protein at 235 uM after 60 mins by Michaelis-Menten equation in presence of 3 mM UDP-GlcUA; format: ADME; details: sf9, 1 h
T1 sequence (O60656 whole entry): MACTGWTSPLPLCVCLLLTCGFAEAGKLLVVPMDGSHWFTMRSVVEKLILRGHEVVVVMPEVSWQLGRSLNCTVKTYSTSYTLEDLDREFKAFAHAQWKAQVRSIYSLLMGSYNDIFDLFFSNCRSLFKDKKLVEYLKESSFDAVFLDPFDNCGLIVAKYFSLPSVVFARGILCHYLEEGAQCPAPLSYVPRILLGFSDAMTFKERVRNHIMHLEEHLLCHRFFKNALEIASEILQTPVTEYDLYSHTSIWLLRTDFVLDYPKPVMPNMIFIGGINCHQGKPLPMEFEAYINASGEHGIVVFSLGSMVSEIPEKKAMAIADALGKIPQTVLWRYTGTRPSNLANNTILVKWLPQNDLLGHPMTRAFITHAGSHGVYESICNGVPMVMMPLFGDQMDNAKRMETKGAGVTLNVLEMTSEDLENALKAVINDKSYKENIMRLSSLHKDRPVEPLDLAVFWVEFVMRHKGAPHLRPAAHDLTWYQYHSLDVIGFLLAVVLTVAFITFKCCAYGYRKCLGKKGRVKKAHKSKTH

[2] = molecular target: T2, UDP-glucuronosyltransferase 1A1 (Homo sapiens, UniProt P22309); test: Drug metabolism assessed as human recombinant UGT1A1-mediated compound formation treated with C-1311 for 60 mins by ESI-MS/UV-vis spectroscopy in presence of 3 mM UDP-GlcUA; format: ADME; details: recombinant enzyme, 1 h
T2 sequence (P22309 whole entry): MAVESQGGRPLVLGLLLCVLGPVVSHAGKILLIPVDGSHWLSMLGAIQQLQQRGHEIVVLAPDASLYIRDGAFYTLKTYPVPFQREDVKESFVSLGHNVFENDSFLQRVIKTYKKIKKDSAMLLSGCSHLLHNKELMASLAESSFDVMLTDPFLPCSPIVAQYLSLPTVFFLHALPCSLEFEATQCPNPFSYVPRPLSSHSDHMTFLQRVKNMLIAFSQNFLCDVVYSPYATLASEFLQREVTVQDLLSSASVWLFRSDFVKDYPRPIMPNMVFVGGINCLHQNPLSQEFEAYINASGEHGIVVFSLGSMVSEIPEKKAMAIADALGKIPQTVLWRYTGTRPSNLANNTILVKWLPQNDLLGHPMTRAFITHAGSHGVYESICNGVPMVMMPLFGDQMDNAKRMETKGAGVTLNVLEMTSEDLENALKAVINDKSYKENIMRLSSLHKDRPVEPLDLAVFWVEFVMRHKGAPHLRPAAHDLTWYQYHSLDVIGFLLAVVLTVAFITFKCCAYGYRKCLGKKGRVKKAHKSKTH

[3] = Drug metabolism in human intestinal microsomes assessed as metabolite formation treated with C-1311 for 60 mins by ESI-MS/UV-vis spectroscopy in presence of 3 mM UDP-GlcUA; format: ADME, Intestine, Microsome; details: 1 h
Outline: (§1)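 Protein (5 μg UGT1A10 or microsomal) incubated with 0.2 mM substrate and 3 mM UDP-GlcUA, 60 min. HPLC on C18 at 25°C with a 15–80% methanol gradient in 0.05 M ammonium formate pH 3.4 at 1 ml/min. ESI positive-ion MS and UV/Vis spectra taken from the peaks. Glucuronide confirmed by 60 min further treatment with 1000 U E. coli β-glucuronidase.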

[4] = molecular target: T3, UDP-glucuronosyltransferase 1A10 (Homo sapiens, UniProt Q9HAW8); test: Drug metabolism assessed as human recombinant UGT1A10-mediated compound formation treated with C-1311 for 60 mins by ESI-MS/UV-vis spectroscopy in presence of 3 mM UDP-GlcUA; format: ADME; details: recombinant enzyme, 1 h; outline: as §1
T3 sequence (Q9HAW8 whole entry): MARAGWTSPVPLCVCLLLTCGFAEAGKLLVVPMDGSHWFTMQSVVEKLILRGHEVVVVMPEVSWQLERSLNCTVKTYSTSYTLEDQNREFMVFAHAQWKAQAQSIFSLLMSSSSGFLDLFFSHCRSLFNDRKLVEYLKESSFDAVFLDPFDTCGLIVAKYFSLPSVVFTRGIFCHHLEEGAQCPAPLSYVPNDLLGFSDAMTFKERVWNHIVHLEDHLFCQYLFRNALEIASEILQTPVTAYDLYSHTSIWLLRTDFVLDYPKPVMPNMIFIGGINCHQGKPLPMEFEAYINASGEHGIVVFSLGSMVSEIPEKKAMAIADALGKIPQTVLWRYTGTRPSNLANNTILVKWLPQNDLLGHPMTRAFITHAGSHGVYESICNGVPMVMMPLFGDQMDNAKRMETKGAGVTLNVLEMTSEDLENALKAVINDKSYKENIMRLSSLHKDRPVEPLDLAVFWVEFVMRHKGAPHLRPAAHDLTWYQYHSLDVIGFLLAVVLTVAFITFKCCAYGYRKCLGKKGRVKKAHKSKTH

Liver microsome [5] = test: Drug metabolism in human liver microsomes assessed as metabolite formation treated with C-1311 for 60 mins by ESI-MS/UV-vis spectroscopy in presence of 3 mM UDP-GlcUA; format: ADME; details: 1 h; outline: as §1
[6] = molecular target: T1, UDP-glucuronosyltransferase 1A9; test: Drug metabolism assessed as human recombinant UGT1A9-mediated compound formation treated with C-1305 for 60 mins by ESI-MS/UV-vis spectroscopy in presence of 3 mM UDP-GlcUA; format: ADME; details: recombinant enzyme, 1 h
Outline: (§2)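 Recombinant human UGT1A1 or UGT1A9 (5 μg protein), or single-donor human liver or intestinal microsomes (20 μg), incubated in Tris-HCl pH 7.4 with 5 mM MgCl2, 5 mM saccharolactone, 2% DMSO and 100 or 200 μM substrate. Started with UDP-GlcUA, 60 min at 37°C, in triplicate. Product identified by HPLC with positive-ion ESI-MS and UV/Vis spectra, and confirmed by β-glucuronidase hydrolysis.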

Liver microsome [7] = test: Drug metabolism in human liver microsomes assessed as metabolite formation treated with C-1305 for 60 mins by ESI-MS/UV-vis spectroscopy in presence of 3 mM UDP-GlcUA; format: ADME; details: 1 h; outline: as §2

Row | SMILES | Drug metabolism [1] | Drug metabolism [2] | Drug metabolism [3] | Drug metabolism [4] | Drug metabolism (Liver microsome [5]) | Drug metabolism [6] | Drug metabolism (Liver microsome [7])
1 | CCN(CC)CCNc1ccc2ncn3c4ccc(O)cc4c(=O)c1c23 [C-1311] | 0.14 nmol/min/mg | metabolite_detected | metabolite_detected | metabolite_detected | metabolite_detected | – | –
2 | CN(C)CCCNc1ccc2nnn3c4ccc(O)cc4c(=O)c1c23 | – | – | – | – | – | metabolite_detected | metabolite_detected
